One data set has as its system HUVEC. Description: Inhibition of HUVEC cell proliferation. The settings on record: Homo sapiens.
Data set [1] is described as follows: Solubility at pH 7.4. In kind it is physicochemical. Conditions: buffer. An outline of the steps:
(§1)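 Saturated compound solution in pH-adjusted buffer is filtered. Concentration comes from the HPLC peak area compared against standard methanolic solutions.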

For the next data set, the species on record is Homo sapiens. Description: Compound tested for ability to bind to human plasma protein. In kind it is cell-free. An outline of the steps: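 Human plasma binding: buffer solutions of test compound equilibrated with human plasma, free and bound drug separated by ultrafiltration, free compound concentration measured by HPLC; reported as percent bound.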

A short description of data set [2]: Solubility at pH 5.2. It is filed as physicochemical. Conditions: buffer. An outline of the steps: as §1
Data set [3] is described as follows: Partition coefficient (logP). The settings on record: octanol/water. In kind it is physicochemical. An outline of the steps: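 Shake-flask partition: a methanolic sample aliquot added to equal volumes of 1-octanol and pH 7.4 buffer, equilibrated 8 h, then compound concentration measured in each phase.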
Data set [4] in a line: Volume distribution of compound was determined as average of four rats at each dose of 5 mg/kg intravenous and 16 mg/kg peroral administration. It is filed as ADME, organism-based. The settings on record: rat, in vivo, read-out: Vdss. An outline of the steps: (§2)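 Rats (n=4 per route, averaged) dosed 5 mpk iv as a DMSO solution and 16 mpk po as a suspension in 0.5% methocel.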

Data set [5] can be described thus: Half life period as average of four rats at each dose of 5 mg/kg intravenous and 16 mg/kg peroral administration. Conditions: rat, in vivo. It is filed as ADME, organism-based. An outline of the steps:
as §2

Data set [6] in a line: CL (clearance) of compound was determined after intravenous administration in average of two dogs at a dose of 1 mg/kg. In kind it is ADME, organism-based, Canis lupus familiaris. Also on record: dose 1 mg/kg, route intravenous. Conditions: dog, in vivo. An outline of the steps: (§3)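 Dogs (n=2, averaged) received 1 mpk iv as a solution in DMSO.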
Data set [7] is described as follows: Half life period (t1/2) of compound was determined after intravenous administration in average of two dogs at a dose of 1 mg/kg. In kind it is ADME, organism-based, Canis lupus familiaris. Also on record: dose 1 mg/kg, route intravenous. Conditions: dog, in vivo. An outline of the steps:
as §3

Data set [8] in a line: Volume distribution (Vdss) of compound was determined after intravenous administration in average of two dogs at a dose of 1 mg/kg. It is filed as ADME, organism-based, Canis lupus familiaris. Also on record: dose 1 mg/kg, route intravenous. Conditions: dog, in vivo, read-out: Vdss. An outline of the steps: as §3
Data set [9] in a line: CL (clearance) of compound was determined as average of four rats at each dose of 5 mg/kg intravenous and 16 mg/kg peroral administration. It is filed as ADME, organism-based. The settings on record: rat, in vivo. An outline of the steps: as §2
Data set [10] can be described thus: Oral bioavailability (F%) of compound was determined as average of four rats at each dose of 5 mg/kg intravenous and 16 mg/kg peroral administration. The settings on record: rat, in vivo. It is filed as ADME, organism-based. An outline of the steps: as §2
A short description of data set [11]: Solubility atpH 5.2. The settings on record: pH 5.2. In kind it is physicochemical. An outline of the steps:
as §1

Data set [12] is described as follows: Half life period as average of four rats at each dose of 5 mg/kg intravenous and 20 mg/kg peroral administration. It is filed as ADME, organism-based. The settings on record: rat, in vivo. An outline of the steps:
(§4)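 Rats, four per route and values averaged; 5 mpk iv given as a solution in DMSO, 20 mpk po as a suspension in 0.5% methocel.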

Data set [13] can be described thus: Oral bioavailability (F%) of compound was determined as average of four rats at each dose of 5 mg/kg intravenous and 20 mg/kg peroral administration. It is filed as ADME, organism-based. Conditions: rat, in vivo. An outline of the steps:
as §4

The nature of data set [14]: CL (clearance) of compound was determined as average of four rats at each dose of 5 mg/kg intravenous and 20 mg/kg peroral administration. It is filed as ADME, organism-based. Conditions: rat, in vivo. An outline of the steps: as §4
Data set [15] can be described thus: Volume distribution of compound was determined as average of four rats at each dose of 5 mg/kg intravenous and 20 mg/kg peroral administration. It is filed as ADME, organism-based. The settings on record: rat, in vivo, read-out: Vdss. An outline of the steps: as §4

Molecules are shown by their SMILES. Values after ≈ are worked out from the molar mass of the structure shown. A value given as a limit tells only on which side of the number the result lay.

As to `c1ccc(-n2cnc3cc(-c4ccc(OCCN5CCCCC5)nc4)ccc32)cc1`, the IC50 with HUVEC was 122 nM.
As for `O=c1ccc(-c2ccc3c(c2)ncn3-c2ccccc2)cn1CCN1CCCCC1`, the solubility in [1] is > 1000 µg/mL. This compound also showed a Binding in the data set filed under Homo sapiens of 85%.
For `c1ccc(-n2cnc3cc(-c4ccc(OCCN5CCCCC5)cc4)cnc32)cc1`, the solubility came to 6460 µg/mL (≈ 16.2 mM) in [2] and 21 µg/mL (≈ 0.0527 mM) in data set [1]. For the same compound, the IC50 with HUVEC turned out to be 48 nM. Further, the logP in data set [3] turned out to be 3.55. In the data set listed under Homo sapiens, this compound returned a Binding of 97.4%.
Consider `c1ccc(-n2cnc3cc(-c4ccc(OCCN5CCCCC5)cc4)ccc32)cc1`, for which the solubility in data set [2] is 120 µg/mL (≈ 0.302 mM); in data set [1], < 0.01 µg/mL. Besides, the figures for the Vd in [4] and in data set [8] were 1.9 L/kg and 3.1 L/kg, respectively. Moreover, the figures for the half-life in data set [5] and in data set [7] were 6.1 h and 5.2 h, respectively. The clearance in data set [6] stood at 4.6 mL/min/kg; in data set [9] it was 14.4 mL/min/kg. For the same compound, it took 87 nM to reach half-maximal inhibition with HUVEC (IC50). Also, the logP in data set [3] is 4.29. The compound further displayed a Binding in the data set listed under Homo sapiens of 99.4%. In data set [10], the bioavailability stood at 76%.
As to `COc1ccc(-c2ccc3c(c2)ncn3-c2ccccc2)cc1`, the IC50 in the data set with HUVEC was > 1000 nM.
In the case of `O=c1cc(-c2ccc3c(c2)ncn3-c2ccccc2)ccn1CCCN1CCCCC1`, the results for the solubility in [11] and in [1] were 33900 µg/mL (≈ 82.2 mM) and 8400 µg/mL (≈ 20.4 mM), respectively. Moreover, the clearance was determined as 8.9 mL/min/kg in data set [6] and 17.3 mL/min/kg in data set [14]. Besides, the half-life was 2.9 h in data set [12] and 10.4 h in [7]. In the data set with HUVEC, this compound came in with a 50% inhibitory concentration (IC50) of 37 nM. Moreover, the logP in data set [3] turned out to be 2.25. In [13], this compound registered a bioavailability of 73%. The figures for the Vd in [8] and in data set [15] were 7.9 L/kg and 3.9 L/kg, respectively. This compound also returned a Binding in the data set listed under Homo sapiens of 80.7%.
`O=c1ccc(-c2ccc3c(c2)ncn3-c2ccccc2)cn1CCCN1CCCCC1` returned an IC50 in the data set with HUVEC of 152 nM.
Same read-out and setting: to `O=c1nc(-c2ccc3c(c2)ncn3-c2ccccc2)ccn1CCCN1CCCCC1` belongs 164 nM; to `c1ccc(-n2cnc3cc(-c4ccc(NCCN5CCOCC5)nc4)ccc32)cc1`, 213 nM.

The IC50 is the midpoint of a concentration-inhibition curve. As a reminder, the solubility is the concentration that dissolves in the medium under given conditions. A high value points to much dissolved substance. The term logP denotes the decadic logarithm of the partition coefficient of the neutral form, usually between octanol and water. High values mean higher lipophilicity, low ones lower lipophilicity. For orientation: half-life means the time needed for the level to fall by half in the phase considered. Low readings indicate fast loss, high ones slow loss. What is called bioavailability is the share of a dose that reaches the circulation, judged against a reference dose that is usually intravenous.

Values taken from ChEMBL document CHEMBL1144948, “Design and synthesis of 1,5-diarylbenzimidazoles as inhibitors of the VEGF-receptor KDR” (Bioorg Med Chem Lett, 2003).
